Measurements reported in ChEMBL document CHEMBL1123290, “Synthesis, antimalarial activity, and quantitative structure-activity relationships of tebuquine and a series of related 5-[(7-chloro-4-quinolinyl)amino]-3-[(alkylamino)methyl] [1,1'-biphenyl]-2-ols and N omega-oxides” (1986).

Experiments:
Format in all cases: functional
[1] = test system: Plasmodium berghei; test: Change in mean survival time of Plasmodium berghei infected mice (Mus musculus) after 5 mg/kg subcutaneous dose
[2] = test system: Plasmodium berghei; test: Change in mean survival time for control (average 6.2 days) versus treated mice (Mus musculus) after 160 mg/kg subcutaneous dose
[3] = test system: Plasmodium berghei; test: Change in mean survival time in control (average 6.2 days) versus treated mice (Mus musculus) after 80 mg/kg subcutaneous dose
[4] = test system: Plasmodium berghei; test: Change in mean survival time for control (average 6.2 days) versus treated mice (Mus musculus) after 40 mg/kg subcutaneous dose
[5] = test system: Plasmodium berghei; test: Change in mean survival time of Plasmodium berghei infected mice (Mus musculus) after […] subcutaneous dose
[6] = test system: Mus musculus; test: Antimalarial activity, administered as a single subcutaneous dose of 40 mg/kg, 72 hrs post infection measured as number of mice (Mus musculus) surviving at 60 days post infection
Method in brief: (§1)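 Mice were infected with a normal drug-sensitive Plasmodium berghei strain. At 72 h postinfection each received one subcutaneous dose of compound dissolved or suspended in peanut oil, in five-mouse groups per dose. The read-out was the number of mice alive at 60 days postinfection, which were scored as cured.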

[7] = test system: Plasmodium berghei; test: Antimalarial activity as 60-day survivors in infected mice (Mus musculus) after single 320mg/kg subcutaneous dose 72 hr post infection; method in brief: as §1
[8] = test system: Plasmodium berghei; test: Difference in mean survival time of Plasmodium berghei infected mice (Mus musculus) after 10 mg/kg subcutaneous dose
[9] = test system: Mus musculus; test: Antimalarial activity, administered as a single subcutaneous dose of 80 mg/kg, 72 hrs post infection measured as number of mice (Mus musculus) surviving at 60 days post infection; method in brief: as §1
[10] = test system: Mus musculus; test: Antimalarial activity, administered as a single subcutaneous dose of 640 mg/kg, 72 hrs post infection measured as number of mice (Mus musculus) surviving at 60 days post infection; method in brief: as §1
[11] = test system: Plasmodium berghei; test: Antimalarial activity as 60-day survivors in Plasmodium berghei infected mice (Mus musculus) after single 160mg/kg subcutaneous dose 72 hr post infection; method in brief: as §1
[12] = test system: Plasmodium berghei; test: Antimalarial activity as 60-day survivors in infected mice (Mus musculus) after single 20 mg/kg subcutaneous dose 72hr post infection; method in brief: as §1
[13] = test system: Plasmodium berghei; test: Change in mean survival time for control (average 6.2 days) versus treated mice (Mus musculus) after 320 mg/kg subcutaneous dose
[14] = test system: Plasmodium berghei; test: Change in mean survival time of Plasmodium berghei infected mice (Mus musculus) on 1.25 mg/kg subcutaneous dose
[15] = test system: Mus musculus; test: Delta MST, difference in mean survival time of the control mice (an average of 6.2 days) from the mean survival time of the treated mice after a single dose of (mg/kg sc) 1.25
[16] = test system: Plasmodium berghei; test: Change in mean survival time for control (average 6.2 days) versus treated mice (Mus musculus) after 20 mg/kg subcutaneous dose
[17] = test system: Plasmodium berghei; test: Change in mean survival time for control (average 6.2 days) versus treated mice (Mus musculus) 72 hrs after 640 mg/kg subcutaneous dose
[18] = test system: Plasmodium berghei; test: Change in mean survival time for control (average 6.2 days) versus treated mice (Mus musculus) 72 hrs after […] subcutaneous dose
[19] = test system: Plasmodium berghei; test: Change in mean survival time for control (average of 6.2 days) versus treated mice (Mus musculus) 72 hrs after 80 mg/kg subcutaneous dose
[20] = test system: Plasmodium berghei; test: (§2) Change in mean survival time for control (average 6.2 days) versus treated mice (Mus musculus) 72 hrs after […] subcutaneous dose
[21] = test system: Mus musculus; test: Antimalarial activity of compound administered as a single subcutaneous dose of 320 mg/kg, 72 hrs post infection measured as number of mice (Mus musculus) surviving at 60 days post infection; method in brief: as §1
[22] = test system: Plasmodium berghei; test: Change in mean survival time for control (average 6.2 days) versus treated mice (Mus musculus) 72 hrs after 20 mg/kg subcutaneous dose
[23] = test system: Mus musculus; test: Antimalarial activity of compound administered as a single subcutaneous dose of 80mg/kg, 72-h postinfection measured as number of mice (Mus musculus) surviving at 60 days postinfection; method in brief: as §1
[24] = test system: Plasmodium berghei; test: Change in mean survival time for control (average 6.2 days) versus treated mice (Mus musculus) 72 hrs after 10 mg/kg subcutaneous dose
[25] = test system: Plasmodium berghei; test: Difference in mean survival time in mice (Mus musculus) (control = 6.2 days) after single 40mg/kg subcutaneous dose 72hr post infection
[26] = test system: Plasmodium berghei; test: Change in mean survival time for control (average 6.2 days) versus treated mice (Mus musculus) 72 hrs after 320 mg/kg subcutaneous dose
[27] = test system: Mus musculus; test: Antimalarial activity of compound administered as a single subcutaneous dose of 20 mg/kg, 72 hrs post infection measured as number of mice (Mus musculus) surviving at 60 days post infection; method in brief: as §1
[28] = test system: Mus musculus; test: Antimalarial activity of compound administered as a single subcutaneous dose of 40 mg/kg, 72-h postinfection measured as number of mice (Mus musculus) surviving at 60 days postinfection; method in brief: as §1
[29] = test system: Plasmodium berghei; test: Change in mean survival time for control (average 6.2 days) versus treated mice (Mus musculus) 72 hrs after 5 mg/kg subcutaneous dose
[30] = test system: Plasmodium berghei; test: Change in mean survival time for control (average 6.2 days) versus treated mice (Mus musculus) 72 hrs after 160 mg/kg subcutaneous dose
[31] = test system: Mus musculus; test: Antimalarial activity of compound administered as a single subcutaneous dose of 160mg/kg, 72-h postinfection measured as number of mice (Mus musculus) surviving at 60 days postinfection; method in brief: as §1
[32] = test system: Mus musculus; test: Antimalarial activity of compound administered as a single subcutaneous dose of 10mg/kg, 72 hrs post infection measured as number of mice (Mus musculus) surviving at 60 days post infection; method in brief: as §1
[33] = test system: Plasmodium berghei; test: as §2; remark: listed apart in the source
[34] = test system: Mus musculus; test: Antimalarial activity of compound administered as a single subcutaneous dose of 5mg/kg, 72-h postinfection measured as number of mice (Mus musculus) surviving at 60 days postinfection; method in brief: as §1

| Structure (SMILES) | Delta MST [1] [days] | Delta MST [2] [days] | Delta MST [3] [days] | Delta MST [4] [days] | Delta MST [5] [days] | No. of mice cured [6] | No. of mice cured [7] | Delta MST [8] [days] | No. of mice cured [9] | No. of mice cured [10] | No. of mice cured [11] | No. of mice cured [12] | Delta MST [18] [days] | Delta MST [20] [days] | Delta MST [22] [days] | Delta MST [24] [days] | Delta MST [26] [days] | No. of mice cured [28] | Delta MST [29] [days] | Delta MST [30] [days] | further results |
| --- | --- | --- | --- | --- | --- | --- | --- | --- | --- | --- | --- | --- | --- | --- | --- | --- | --- | --- | --- | --- | --- |
| CCC(C)NCc1cc(Nc2cc[n+]([O-])c3cc(Cl)ccc23)cc(-c2ccc(Cl)cc2)c1O (configuration not stated) | 3.6 | 14.6 | 23.6 | 21.3 | 1.6 | 2 | 3 | 7.2 | 3 | 3 | 4 | 3 |  |  |  |  |  |  |  |  | Delta MST [13]: 17.1 days; Delta MST [14]: 0 days; Delta MST [15]: 0; Delta MST [16]: 22.6 days |
| CC(C)(C)NCc1cc(Nc2ccnc3cc(Cl)ccc23)cc(-c2ccccc2)c1O |  |  |  |  |  |  |  |  |  | 1 |  |  | 5.3 | 0.3 | 14.8 | 29.5 | 12.3 | 2 | 13.7 | 12.8 | Delta MST [17]: 13 days; Delta MST [19]: 27.3 days; No. of mice cured [21]: 1; No. of mice cured [23]: 1; Delta MST [25]: 20.2 days; No. of mice cured [27]: 1; No. of mice cured [31]: 1 |
| CCC(C)NCc1cc(Nc2ccnc3cc(Cl)ccc23)cc(-c2ccc(Cl)cc2)c1O (configuration not stated) |  |  |  |  |  |  | 1 |  | 3 |  |  | 3 | 2 | 0.2 | 21 | 23.6 | 12.5 | 4 | 11 | 14.2 | Delta MST [19]: 14 days; Delta MST [25]: 15 days |
| CC(C)(C)NCc1cc(Nc2cc[n+]([O-])c3cc(Cl)ccc23)cc(-c2ccc(Cl)cc2)c1O | 11.4 | 13.4 | 20.6 | 24.9 | 0.2 | 4 | 4 | 26.3 | 2 | 4 | 3 | 4 |  |  |  |  |  |  |  |  | No. of mice cured [32]: 1; Delta MST [33]: 13.9 days; Delta MST [13]: 13.9 days; Delta MST [14]: 0 days; No. of mice cured [34]: 1; Delta MST [15]: 0; Delta MST [16]: 28.9 days |
| CC(C)CNCc1cc(Nc2ccnc3cc(Cl)ccc23)cc(-c2ccc(Cl)cc2)c1O |  |  |  |  |  |  |  |  |  |  |  |  | 2 | 0.8 | 19.6 | 14.8 | 11.3 | 5 | 5.2 | 4.9 | Delta MST [17]: 13.4 days; No. of mice cured [21]: 2; No. of mice cured [23]: 5; No. of mice cured [27]: 2; No. of mice cured [31]: 2 |
